Data: ChEMBL document CHEMBL1137127 (Bioorg Med Chem Lett, 2004)
pIC50, pKi: −log10 of the molar value.

Legend:
[1] = Plasma clearance of compound upon p.o. administration at 10 mg/kg; format: ADME, organism-based; parameters: dose 10 mg/kg, route oral; conditions: rat, po, read-out: Clp
Procedure, shortened: (§1)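 Rat pharmacokinetics with two dosing regimens. In one, iv at 2 mg/kg with po at 10 mg/kg. In the other, iv at 1 mg/kg with po at 2 mg/kg. Bioavailability, clearance, half-life and Cmax come from plasma after each route.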

[2] = Bioavailability in rat (dose 2 mg/kg i.v.); format: ADME, organism-based; conditions: in vivo, iv; procedure, shortened: as §1
[3] = Maximum plasma concentration of compound after p.o. administration; format: ADME, organism-based; parameters: route oral; conditions: rat, po; procedure, shortened: as §1
[4] = Bioavailability in rat (dose 10 mg/kg p.o.); format: ADME, organism-based; conditions: in vivo, po; procedure, shortened: as §1
[5] = Half-life of compound after i.v. administration; format: ADME, organism-based; conditions: rat, in vivo, iv; procedure, shortened: as §1
[6] = Plasma clearance of compound upon i.v. administration at 2 mg/kg; format: ADME, organism-based; parameters: dose 2 mg/kg, route intravenous; conditions: rat, iv, read-out: Clp; procedure, shortened: as §1
[7] = target: Metabotropic glutamate receptor 5 (Homo sapiens, UniProt P41594); experiment: In vitro potency against human recombinant mGlu5 receptor was determined by [Ca2+] flux assay using glutamate as agonist; format: functional
Procedure, shortened: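 Ltk cells stably expressing human recombinant mGlu5; automated assay of cytosolic Ca²⁺ changes by fura-2 fluorescence; IC50 from antagonist response. Mean with a spread value and n in parentheses.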

[8] = target: Metabotropic glutamate receptor 5 (Rattus norvegicus, UniProt P31424); experiment: Displacement by compound of [3H]3-methoxy-5-(pyridin-2-ylethynyl)pyridine from rat cortical membranes; format: cell membranes, Membrane
Procedure, shortened: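 Native rat mGlu5 binding: rat cortical membranes, displacement of [³H]-3-methoxy-5-(pyridin-2-ylethynyl)pyridine by test compound; Ki derived.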

[9] = logD value was determined; format: physicochemical; conditions: octanol/water
[10] = Bioavailability of compound was determined upon i.v. administration at 1 mg/kg in rat; format: ADME, organism-based; conditions: in vivo, iv; procedure, shortened: as §1
[11] = Plasma clearance of compound upon i.v. administration at 1 mg/kg; format: ADME, organism-based; parameters: dose 1 mg/kg, route intravenous; conditions: rat, iv, read-out: Clp; procedure, shortened: as §1
[12] = Bioavailability of compound was determined upon p.o. administration at 2 mg/kg in rat; format: ADME, organism-based; conditions: in vivo, po; procedure, shortened: as §1
[13] = Plasma clearance of compound upon p.o. administration at 2 mg/kg; format: ADME, organism-based; parameters: dose 2 mg/kg, route oral; conditions: rat, po, read-out: Clp; procedure, shortened: as §1

Metabotropic glutamate receptor 5 (Rattus norvegicus, UniProt P31424), sequence (P31424 whole entry): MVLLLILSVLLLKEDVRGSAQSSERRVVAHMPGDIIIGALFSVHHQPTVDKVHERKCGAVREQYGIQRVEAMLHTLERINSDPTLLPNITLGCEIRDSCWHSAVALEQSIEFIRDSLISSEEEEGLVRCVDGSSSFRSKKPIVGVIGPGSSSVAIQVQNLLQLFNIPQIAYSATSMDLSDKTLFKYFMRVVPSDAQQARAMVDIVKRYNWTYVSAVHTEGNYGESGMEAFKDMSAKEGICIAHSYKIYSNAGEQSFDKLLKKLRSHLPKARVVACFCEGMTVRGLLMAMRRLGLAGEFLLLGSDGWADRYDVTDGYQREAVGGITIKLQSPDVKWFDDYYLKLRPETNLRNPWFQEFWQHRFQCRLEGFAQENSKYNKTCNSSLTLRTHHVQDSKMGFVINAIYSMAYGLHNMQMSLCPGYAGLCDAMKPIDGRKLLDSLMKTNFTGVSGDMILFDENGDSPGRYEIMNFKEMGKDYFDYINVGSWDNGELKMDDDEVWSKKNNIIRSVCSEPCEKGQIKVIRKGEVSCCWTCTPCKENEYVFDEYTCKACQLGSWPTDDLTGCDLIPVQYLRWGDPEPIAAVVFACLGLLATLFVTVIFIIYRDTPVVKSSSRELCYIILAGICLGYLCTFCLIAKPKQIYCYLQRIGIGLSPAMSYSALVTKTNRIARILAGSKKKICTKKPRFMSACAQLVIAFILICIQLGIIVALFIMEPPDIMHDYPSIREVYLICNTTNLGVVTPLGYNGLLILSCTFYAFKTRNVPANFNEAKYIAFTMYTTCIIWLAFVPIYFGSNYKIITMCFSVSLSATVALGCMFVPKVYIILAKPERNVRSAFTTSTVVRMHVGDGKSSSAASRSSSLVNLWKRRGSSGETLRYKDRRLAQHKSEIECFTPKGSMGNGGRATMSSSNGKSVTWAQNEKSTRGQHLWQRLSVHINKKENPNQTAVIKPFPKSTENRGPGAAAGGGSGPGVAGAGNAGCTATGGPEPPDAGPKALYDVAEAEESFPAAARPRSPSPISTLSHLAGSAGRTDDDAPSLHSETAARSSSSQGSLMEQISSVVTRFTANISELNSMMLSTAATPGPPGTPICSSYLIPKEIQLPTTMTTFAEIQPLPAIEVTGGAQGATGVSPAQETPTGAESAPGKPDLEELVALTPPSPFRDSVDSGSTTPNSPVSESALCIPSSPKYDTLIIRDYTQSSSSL
Metabotropic glutamate receptor 5 (Homo sapiens, UniProt P41594), sequence (P41594 whole entry): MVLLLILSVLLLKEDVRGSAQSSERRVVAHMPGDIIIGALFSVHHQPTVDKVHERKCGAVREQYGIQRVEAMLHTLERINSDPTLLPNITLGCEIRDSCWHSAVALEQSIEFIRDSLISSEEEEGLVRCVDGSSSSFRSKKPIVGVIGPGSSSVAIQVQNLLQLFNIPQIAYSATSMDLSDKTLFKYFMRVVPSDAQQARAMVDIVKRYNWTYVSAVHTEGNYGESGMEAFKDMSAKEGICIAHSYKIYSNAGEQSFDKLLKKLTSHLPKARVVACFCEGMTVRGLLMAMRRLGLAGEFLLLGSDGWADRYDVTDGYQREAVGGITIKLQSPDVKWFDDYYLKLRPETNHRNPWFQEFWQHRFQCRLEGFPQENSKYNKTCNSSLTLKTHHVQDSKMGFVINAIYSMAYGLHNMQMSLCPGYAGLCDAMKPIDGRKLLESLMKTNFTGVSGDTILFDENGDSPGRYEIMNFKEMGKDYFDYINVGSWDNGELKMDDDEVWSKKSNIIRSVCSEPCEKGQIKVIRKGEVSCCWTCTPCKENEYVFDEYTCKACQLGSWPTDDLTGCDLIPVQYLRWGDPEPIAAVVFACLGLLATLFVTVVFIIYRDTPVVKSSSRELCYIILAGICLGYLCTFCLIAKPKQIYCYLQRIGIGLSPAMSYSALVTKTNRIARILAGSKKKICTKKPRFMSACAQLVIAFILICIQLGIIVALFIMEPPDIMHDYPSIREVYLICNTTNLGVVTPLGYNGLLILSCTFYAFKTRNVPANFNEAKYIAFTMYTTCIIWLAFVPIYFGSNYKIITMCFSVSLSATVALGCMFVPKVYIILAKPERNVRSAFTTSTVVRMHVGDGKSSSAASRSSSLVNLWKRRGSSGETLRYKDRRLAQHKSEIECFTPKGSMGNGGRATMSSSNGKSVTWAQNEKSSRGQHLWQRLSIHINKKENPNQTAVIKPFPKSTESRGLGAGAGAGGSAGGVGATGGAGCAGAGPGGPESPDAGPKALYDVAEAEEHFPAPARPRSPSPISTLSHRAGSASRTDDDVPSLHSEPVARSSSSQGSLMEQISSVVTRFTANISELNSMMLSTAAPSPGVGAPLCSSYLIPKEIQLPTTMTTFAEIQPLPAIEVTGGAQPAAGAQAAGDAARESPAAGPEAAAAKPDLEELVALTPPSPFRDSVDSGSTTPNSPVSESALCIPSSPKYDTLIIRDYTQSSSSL

SMILES	pIC50 [7]	pKi [8]	logD [9]	other results
Cc1nc(C#Cc2cccnc2)cs1	–	–	–	CL/F [1]: 28 mL/min/kg; bioavailability [2]: 16%; Cmax [3]: 2000 nM; bioavailability [4]: 16%; half-life [5]: 8.3 h; clearance [6]: 28 mL/min/kg
Cc1nc(C#Cc2ccccc2C)cs1	7.82	7.29	3.8	–
Cc1nc(C#Cc2cccc(-c3ccccc3)c2)cs1	–	–	4.1	–
Cc1nc(C#Cc2ccc(-c3cccnc3)nc2)cs1	–	–	3.1	CL/F [1]: 15 mL/min/kg; bioavailability [2]: 100%; Cmax [3]: 6500 nM; bioavailability [4]: 100%; half-life [5]: 0.8 h; clearance [6]: 15 mL/min/kg
Cc1nc(C#Cc2ccc(-c3ccccn3)nc2)cs1	8.40	7.80	3.7	–
Cc1nc(C#Cc2ccc(-c3ccncc3)nc2)cs1	7.54	7.68	2.9	–
Cc1nc(C#Cc2ccncc2)cs1	6.90	6.66	–	–
Cc1nc(C#Cc2ccccc2)cs1	8.40	8.05	–	–
Cc1ccc(C#Cc2csc(C)n2)cc1	6.07	6.20	3.9	–
Cc1nc(C#Cc2ccc(-c3ccccc3)nc2)cs1	–	–	3.9	–
Cc1nc(C#Cc2cncc(-c3cccnc3)c2)cs1	8.52	9.00	2.4	bioavailability [10]: 26%; clearance [11]: 29 mL/min/kg; Cmax [3]: 800 nM; half-life [5]: 1.6 h; bioavailability [12]: 26%; CL/F [13]: 29 mL/min/kg
Cc1cccc(C#Cc2csc(C)n2)c1	–	–	3.9	–
Cc1nc(C#Cc2cncc(-c3ccccc3)c2)cs1	8.70	7.40	4.1	–
Cc1nc(C#Cc2ccccc2-c2ccccc2)cs1	6.37	6.84	–	–
Cc1nc(C#Cc2ccc(-c3ccccc3)cc2)cs1	7.66	7.37	5	–
Cc1nc(C#Cc2cncc(-c3ccccn3)c2)cs1	7.66	7.55	2.8	–
Cc1nc(C#Cc2ccccn2)cs1	–	7.27	–	–
Cc1nc(C#Cc2cncc(-c3ccncc3)c2)cs1	7.74	7.82	2.6	–
